Data taken from ChEMBL document CHEMBL3351972, “Indole-3-ethylsulfamoylphenylacrylamides: potent histone deacetylase inhibitors with anti-inflammatory activity” (Eur J Med Chem, 2014).
Active and inactive are the calls of the source. The rule behind the calls is not given here.

Experiments:
RAW264.7 [1] = test: Anti-inflammatory activity in LPS-stimulated mouse RAW264.7 cells assessed as suppression of IL6 production pre-incubated for 1 hr before LPS stimulation for 24 hrs by ELISA method; assay type: functional, cell-based
Outline: (§1)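 IL-6 and TNF-α were measured by ELISA. RAW 264.7 cells (1 × 10⁶) were plated and pretreated with or without compound for 1 h, then stimulated with LPS (25 ng/mL) for 24 h at 37 °C.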

Histone deacetylase = test: Inhibition of HDAC in human HeLa cells nuclear extracts incubated for 30 mins by fluorescent assay; assay type: cell-free
RAW264.7 [2] = test: Anti-inflammatory activity in LPS-stimulated mouse RAW264.7 cells assessed as suppression of PGE2 production pre-incubated for 1 hr before LPS stimulation for 24 hrs by enzyme immunoassay method; assay type: functional, cell-based
Outline: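 RAW 264.7 cells (1 × 10⁶) were treated with or without compound for 1 h, then stimulated with LPS (25 ng/mL) for 24 h at 37 °C. PGE₂ in culture supernatants was measured by EIA kit.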

RAW264.7 [3] = test: Anti-inflammatory activity in LPS-stimulated mouse RAW264.7 cells assessed as suppression of nitric oxide production pre-incubated for 1 hr before LPS stimulation for 24 hrs by Griess reagent based assay; assay type: functional, cell-based
Outline: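 Nitrite concentration was quantified against a standard dilution series of sodium nitrite.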

RAW264.7 [4] = test: Anti-inflammatory activity in LPS-stimulated mouse RAW264.7 cells assessed as suppression of TNFalpha production pre-incubated for 1 hr before LPS stimulation for 24 hrs by ELISA method; assay type: functional, cell-based; outline: as §1
[5] = Retention time of the compound by HPLC method; assay type: physicochemical
Rattus norvegicus [6] = test: Anti-inflammatory activity in Wistar rat model of carrageenan-induced edema assessed as reduction in right hind paw thickness at 1 mg/kg, po dosed 1 hour before carrageenan injection measured 3 hrs post carrageenan challenge by digital plethysmometry; assay type: functional, organism-based; set-up: dose 1 mg/kg
Outline: (§2)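 Male Wistar rats (7 weeks) were randomised into eight groups. They were dosed orally 1 h before carrageenan: vehicle (1% carboxymethyl cellulose + 0.5% Tween 80), test suspensions at 20 mg/kg, or indomethacin as positive control at 1 mg/kg. Carrageenan (0.5% w/v in saline) was injected intradermally into the base of the right hind paw. Paw change was read at 3 h by digital caliper and plethysmometer.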

RAW264.7 [7] = test: Anti-inflammatory activity in LPS-stimulated mouse RAW264.7 cells assessed as suppression of COX2 protein expression at 0.01 to 1 uM pre-incubated for 30 mins before LPS stimulation for 24 hrs by Western blotting method; assay type: functional, cell-based
Outline: (§3)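 RAW 264.7 cells (1 × 10⁶/well) were pretreated with compound at 0.01–1 for 30 min, then stimulated with LPS (25 ng/mL) for 24 h. Whole-cell extracts were cleared at 17,000 g for 30 min at 4 °C, and protein was measured by Bradford. Blots were blocked in 5% milk/TBST, probed with primary antibody overnight at 4 °C, then HRP secondary (1:1000) 1 h RT. Data are mean ± SEM of three replicates, compared with the LPS-only group.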

[8] = target: Transcription factor p65 (Mus musculus) (UniProt Q04207); test: Inhibition of p65 phosphorylation in LPS-stimulated mouse RAW264.7 cells at 0.01 to 1 uM pre-incubated for 30 mins before LPS stimulation for 24 hrs by Western blotting method; assay type: cell-based; outline: as §3
RAW264.7 [9] = test: Toxicity against mouse RAW264.7 cells assessed as reduction in cell viability at 0.01 to 1 uM incubated for 24 hrs by MTT assay; assay type: cell-based; details: raw264.7, 24 h
Outline: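 Macrophages were exposed to compound at 0.01–1 for 24 h. Viability was then assessed by MTT assay.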

RAW264.7 [10] = test: Inhibition of HDAC in mouse RAW264.7 cells assessed as increase in histone H3 acetylation at > 0.1 uM incubated for 24 hrs by Western blotting method
RAW264.7 [11] = test: Anti-inflammatory activity in LPS-stimulated mouse RAW264.7 cells assessed as suppression of iNOS protein expression at 0.01 to 1 uM pre-incubated for 30 mins before LPS stimulation for 24 hrs by Western blotting method; assay type: functional, cell-based; outline: as §3
Rattus norvegicus [12] = test: Anti-inflammatory activity in Wistar rat model of carrageenan-induced edema assessed as reduction in right hind paw thickness at 20 mg/kg, po dosed 1 hour before carrageenan injection measured 3 hrs post carrageenan challenge by digital plethysmometry; assay type: functional, organism-based; set-up: dose 20 mg/kg; outline: as §2

Sequence of Transcription factor p65 (Mus musculus) (Q04207 whole entry): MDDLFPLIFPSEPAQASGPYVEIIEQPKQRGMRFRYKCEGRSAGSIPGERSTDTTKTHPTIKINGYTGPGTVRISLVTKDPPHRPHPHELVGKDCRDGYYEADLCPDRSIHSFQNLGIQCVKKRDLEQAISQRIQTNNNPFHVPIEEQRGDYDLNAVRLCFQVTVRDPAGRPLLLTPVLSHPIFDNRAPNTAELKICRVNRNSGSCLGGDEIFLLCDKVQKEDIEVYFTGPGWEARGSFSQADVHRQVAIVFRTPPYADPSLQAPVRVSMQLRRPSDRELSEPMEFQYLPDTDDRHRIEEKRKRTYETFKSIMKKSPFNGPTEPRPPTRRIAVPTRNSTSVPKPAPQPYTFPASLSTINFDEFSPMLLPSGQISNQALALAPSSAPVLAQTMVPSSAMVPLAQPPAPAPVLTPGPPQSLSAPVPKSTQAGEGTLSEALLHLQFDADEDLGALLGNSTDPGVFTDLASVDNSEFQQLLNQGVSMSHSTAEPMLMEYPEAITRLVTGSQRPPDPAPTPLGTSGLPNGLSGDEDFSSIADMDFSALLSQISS

| IC50 (RAW264.7 [1]) [nM] | IC50 (Histone deacetylase) [nM] | IC50 (RAW264.7 [2]) [nM] | IC50 (RAW264.7 [3]) [nM] | IC50 (RAW264.7 [4]) [nM] | Retention_time [5] [min] | inhibition [8] | Compound | inhibition (Rattus norvegicus [6]) | inhibition (RAW264.7 [7]) | Activity (RAW264.7 [9]) | inhibition (RAW264.7 [10]) | inhibition (RAW264.7 [11]) | inhibition (Rattus norvegicus [12]) |
| --- | --- | --- | --- | --- | --- | --- | --- | --- | --- | --- | --- | --- | --- |
| 0.014 | 6.6 | 2200 | 740 | 1200 | 22.17 | – | O=C(/C=C/c1ccc(S(=O)(=O)NCCc2c[nH]c3ccccc23)cc1)NO | – | – | – | – | – | – |
| 0.059 | – | 8280 | 2200 | 4700 | – | – | O=C(/C=C/c1cccc(S(=O)(=O)Nc2ccccc2)c1)NO [BELINOSTAT] | – | – | – | – | – | – |
| 32 | 5.7 | 1500 | 290 | 620 | 24.21 | – | Cn1cc(CCNS(=O)(=O)c2ccc(/C=C/C(=O)NO)cc2)c2ccccc21 | – | – | – | – | – | – |
| – | – | – | – | – | – | – | COc1ccc2c(c1)c(CC(=O)O)c(C)n2C(=O)c1ccc(Cl)cc1 | Active | – | – | – | – | – |
| 14 | 3.3 | 150 | 300 | 800 | 25.96 | Dose-dependent effect | Cc1c(CCNS(=O)(=O)c2ccc(/C=C/C(=O)NO)cc2)c2ccccc2n1C | – | Active | Non-toxic | Active | Active | Active |
| 13 | 7.9 | 320 | 360 | 1500 | 23.3 | Dose-dependent effect | Cc1[nH]c2ccccc2c1CCNS(=O)(=O)c1cccc(/C=C/C(=O)NO)c1 | – | Active | Non-toxic | Active | Active | Active |
| 0.14 | 7.3 | 3100 | 3100 | 1500 | 16.67 | – | CCN(CC)CCn1c(C)c(CCNS(=O)(=O)c2ccc(/C=C/C(=O)NO)cc2)c2ccccc21 | – | – | – | – | – | – |
| 23.9 | 771.8 | > 10000 | > 10000 | > 10000 | 21.88 | – | Cc1[nH]c2ccccc2c1CCNS(=O)(=O)c1ccc(C(=O)NO)cc1 | – | – | – | – | – | – |
| 31 | 43.9 | 7200 | 3700 | > 10000 | 25.18 | – | O=C(/C=C/c1ccc(S(=O)(=O)N2CCc3c([nH]c4ccccc34)C2)cc1)NO | – | – | – | – | – | – |
| 21 | 3.4 | 270 | 260 | 730 | 27.93 | Dose-dependent effect | CCn1c(C)c(CCNS(=O)(=O)c2ccc(/C=C/C(=O)NO)cc2)c2ccccc21 | – | Active | Non-toxic | Active | Active | Active |
| 4.5 | 9.2 | 7400 | 1600 | > 10000 | 28.67 | – | Cc1[nH]c2ccccc2c1CCN(C(C)C)S(=O)(=O)c1ccc(/C=C/C(=O)NO)cc1 | – | – | – | – | – | – |
| 5.9 | 29.6 | 2900 | 1200 | > 10000 | 27.17 | – | CCN(CCc1c(C)[nH]c2ccccc12)S(=O)(=O)c1ccc(/C=C/C(=O)NO)cc1 | – | – | – | – | – | – |
| 5.5 | 47.4 | 2900 | 1000 | > 10000 | 25.51 | – | Cc1[nH]c2ccccc2c1CCN(C)S(=O)(=O)c1ccc(/C=C/C(=O)NO)cc1 | – | – | – | – | – | – |
| 20 | 2.8 | 330 | 740 | 480 | 23.3 | Dose-dependent effect | Cc1[nH]c2ccccc2c1CCNS(=O)(=O)c1ccc(/C=C/C(=O)NO)cc1 | – | Active | Non-toxic | Active | Active | Active |
